From PubChem
Sampled rows, rich in hits. Any-hit rate of the full collection: about 1.6%.
proKLK7 act = proKLK7 zymogen activators, primary screen, biochemical, fluorescence intensity; activation, % at 7 µM; purified proKLK7, EDANS-DABCYL substrate fluorescence; 100% is mature enzyme control, 0% vehicle; 370,000 tested, 0.9% active; Kallikrein-7 (Homo sapiens), P49862;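 active means activation above the mean of all tested compounds plus 3 SD, computed per campaign excluding outliers beyond control limits, cut at about 13% in these data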
Neddyl block = inhibitors of cullin neddylation, primary screen, biochemical, TR-FRET, uHTS, NAE and Ubc12. AID 651699, 2012. 360,000 tested, 0.58% active. calls only at 25 µM; in the data active means inhibition above about 36%
Target sequence (P61081 whole entry, looked up): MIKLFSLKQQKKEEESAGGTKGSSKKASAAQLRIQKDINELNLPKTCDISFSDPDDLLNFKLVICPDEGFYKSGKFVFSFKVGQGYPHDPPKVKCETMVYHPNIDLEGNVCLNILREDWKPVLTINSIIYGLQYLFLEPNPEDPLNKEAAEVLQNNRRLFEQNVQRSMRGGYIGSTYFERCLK
Target sequence (Q13564 whole entry, looked up): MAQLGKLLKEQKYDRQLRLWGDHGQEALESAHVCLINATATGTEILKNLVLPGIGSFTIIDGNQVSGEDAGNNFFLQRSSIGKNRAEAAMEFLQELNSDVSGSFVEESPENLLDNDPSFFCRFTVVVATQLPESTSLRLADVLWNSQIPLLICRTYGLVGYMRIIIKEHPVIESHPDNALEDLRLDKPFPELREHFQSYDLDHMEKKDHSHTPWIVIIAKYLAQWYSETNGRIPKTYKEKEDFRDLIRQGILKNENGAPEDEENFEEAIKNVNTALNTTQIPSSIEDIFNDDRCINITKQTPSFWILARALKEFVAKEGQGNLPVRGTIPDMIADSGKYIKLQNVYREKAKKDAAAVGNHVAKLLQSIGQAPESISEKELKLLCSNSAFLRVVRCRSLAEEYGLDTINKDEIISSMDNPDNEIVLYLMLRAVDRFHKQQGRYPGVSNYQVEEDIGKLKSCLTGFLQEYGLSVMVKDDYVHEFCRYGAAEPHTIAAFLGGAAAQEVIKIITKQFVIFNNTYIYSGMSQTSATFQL
proCasp3 act = activators of human procaspase-3 D3A mutant, primary screen, biochemical, absorbance, PC-3 D3A mutant, single concentration. recombinant procaspase-3 D3A, Ac-DEVD-pNA absorbance 405 nm. activation, % at 8.5 µM. Caspase-3 (Homo sapiens), P42574. 330,000 tested, 0.11% active. AID 463141, 2010;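 active means activation above the mean of all tested compounds plus 3 SD, cut at about 21% in these data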
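Technique: 405 nm absorbance of p-nitroaniline, reads at 0 and 120 min; Test system: Procaspase-3 D3A mutant; Incubation: 1 h enzyme-compound preincubation, then 2 h substrate reaction, 25 °C; Repeats: singlicate, each compound tested once; Benchmarks: low control DMSO wells, high control DMSO plus 5 µM PC-3 D3A.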
procasp7 counter = procaspase-7 activators, primary screen, counter-screen for procaspase-3 activator project, biochemical, absorbance, HTS, human; Caspase-7 (Homo sapiens), P55210; recombinant procaspase-7, Ac-DEVD-pNA absorbance 405 nm; D23A/D198A/D206A triple mutant, cannot self-cleave; scale: DMSO 0, 5 µM enzyme 100; activation, % at 8.5 µM; 330,000 tested, 0.093% active;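 active means percent activation above the screen-wide mean plus 3 SD, cut at about 25% in these data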
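Assay system: Uncleavable procaspase-7 mutant enzyme; Input: 2 µM procaspase-7 mutant as dispensed; Also added: DEVD-pNA substrate; Medium: Zinc-free HEPES pH 7.4 with 300 mM NaCl, 0.01% Triton X-100; Timing: 1 h compound preincubation, 2 h substrate cleavage, 25 °C; Measured by: Epi-absorbance of released pNA at 405 nm, two timepoints.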
proKLK7 act conf = proKLK7 zymogen activators, confirmation, biochemical, fluorescence intensity, triplicate; shares compounds with proKLK7 act; purified proKLK7, EDANS-DABCYL substrate fluorescence; scaled: vehicle 0, mature enzyme 100; activation, % at 7 µM; 3,200 tested, 68% active; AID 686949, 2013;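 active means activation, as change over the incubation, above the mean of all tested compounds plus 3 SD, cut at about 13% in these data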
EDANS interfere = EDANS-DABCYL substrate optical interference, artefact control for kallikrein-7 zymogen activator project, biochemical, fluorescence intensity, high throughput; shares compounds with proKLK7 act; activation, % at 7 µM; 3,200 tested, 80% active; no enzyme, 4 h; solvent 0%, active enzyme control 100%;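 active means activation above the all-compound mean plus 3 SD, ignoring values outside control-based bounds, cut at about 4.8% in these data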;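 further: value is the 4 h activation minus the activation read at time zero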
EDANS interf = optically interferes with EDANS-DABCYL fluorescence, kallikrein-7 activator counter-screen; shares compounds with proKLK7 act; EDANS-DABCYL peptide fluorescence interference, no enzyme; EC50, µM; 250 tested, 20% active;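 active means compounds that raise the fluorescence signal in this interference counterscreen, with EC50 at or below 10 µM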;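 further: intact quenched peptide substrate alone read at 355 nm excitation and 520 nm emission; signal is fluorescence gain from T0 to T4 after four hours at room temperature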
Numbers stand for hits.

For CN1c2ccccc2-c2nc3ccccc3n2C1c1ccccn1 (stereo not given) the results were proKLK7 act 34, proCasp3 act inactive, procasp7 counter inactive, proKLK7 act conf inactive and EDANS interfere inactive.
For Nc1ccc(-c2nc3ccc(N)cc3[nH]2)cc1 the results were proKLK7 act 86.7, proCasp3 act inactive, procasp7 counter inactive, proKLK7 act conf 69.4 and EDANS interfere 75.3.
`COc1ccc2cc(C(N)=O)c(=Nc3ccc(C)cc3)oc2c1` gave proKLK7 act inactive, Neddyl block inactive, proCasp3 act inactive and procasp7 counter inactive.
Screening CN(c1ccccc1)S(=O)(=O)c1cccc(NC(=O)c2cc(=O)c3ccccc3o2)c1 returned proKLK7 act inactive, Neddyl block inactive, proCasp3 act inactive and procasp7 counter inactive.
O=C(NCc1cccs1)c1ccc(CS(=O)Cc2ccc(Cl)cc2)o1 (stereo not given) was read as proKLK7 act inactive and Neddyl block inactive.
Screening Cc1ccc2nc(-c3ccccc3N)[nH]c2c1 returned proKLK7 act 67.8, proCasp3 act inactive, procasp7 counter inactive, proKLK7 act conf inactive and EDANS interfere inactive.
For COC(=O)[C@]12C[C@H](CC(=O)NCC3CCCCC3)C(=O)N(Cc3ccc(Cl)cc3Cl)C1=C[C@H](C(C)C)O[C@@H]2C1CC1 the results were proKLK7 act inactive.
For N=C1/C(=C/c2coc3ccccc3c2=O)C(=O)N=C2SC(c3ccco3)=NN12 the results were Neddyl block inactive, proCasp3 act inactive and procasp7 counter inactive.
For CC(=O)Nc1cccc(C(=O)Oc2cccc(C)c2)c1O the results were proKLK7 act 40, Neddyl block inactive, proCasp3 act inactive, procasp7 counter inactive, proKLK7 act conf 48 and EDANS interfere 51.
`COc1ccc(Cn2cc(CN3[C@@H](CC(C)C)COc4cccc(F)c4S3(=O)=O)nn2)cc1` gave proKLK7 act inactive.
Screening O=C(O)C1CC=CCC1C(=O)N1CCN(c2nc(-c3ccccc3)c3ccccc3n2)CC1 (stereo not given) returned proKLK7 act 80, proCasp3 act inactive, procasp7 counter inactive, proKLK7 act conf inactive and EDANS interfere inactive.
`O=c1c(-c2ccc(Cl)cc2)coc2c(CN3CCCCC3)c(O)ccc12` gave proKLK7 act 14, proCasp3 act inactive, procasp7 counter inactive, proKLK7 act conf 22 and EDANS interfere 27.
`CCCCCCCCN1C(=O)N2Cc3ccc(C)cc3C2CS1(=O)=O` (stereo not given) gave proKLK7 act inactive.
For Cc1ccc(-n2c(SCc3nc4ccccc4[nH]3)nnc2-c2ccccn2)cc1 the results were proKLK7 act inactive.
Screening Cc1nn(CC(=O)Nc2ccc(S(N)(=O)=O)cc2)c(=O)c2ccccc12 returned proKLK7 act inactive, Neddyl block inactive, proCasp3 act inactive and procasp7 counter inactive.
CCOCCC(=O)Nc1ccc2c(c1)c(=O)n(C)n2CC=C(C)C was read as proKLK7 act 25.7, proKLK7 act conf 15.0 and EDANS interfere 17.2.
C=C(C)c1nc(Oc2ccccc2)nc(Oc2ccccc2)n1 was read as proKLK7 act inactive and Neddyl block inactive.
Screening CCOC(=O)c1c(-c2ccccc2)oc2ccc(OC(C)C(=O)O)cc12 (stereo not given) returned proKLK7 act 36, proCasp3 act inactive, procasp7 counter inactive, proKLK7 act conf inactive and EDANS interfere inactive.
COc1ccc(NC(=O)CSc2nnc(-c3n[nH]c4c3CCC4)n2N)cc1OC was read as proKLK7 act inactive.
Cn1c(C(=O)NCc2ccccn2)cc2c(=O)n3ccccc3nc21 was read as proKLK7 act 53, proCasp3 act inactive, procasp7 counter inactive, proKLK7 act conf 66 and EDANS interfere 67.
Screening C=CCN(CC=C)c1nc2ccccc2nc1C(C#N)C(=O)OC(C)C (stereo not given) returned proKLK7 act 19, proCasp3 act inactive, procasp7 counter inactive, proKLK7 act conf 22 and EDANS interfere 22.
`CS(=O)(=O)Nc1ccccc1C(=O)Nc1cc(Cl)cc(Cl)c1` gave proKLK7 act inactive, Neddyl block inactive, proCasp3 act inactive and procasp7 counter inactive.
For COc1ccc(C2N(c3ccccc3)CCN2c2ccccc2)cc1O the results were proKLK7 act inactive, Neddyl block inactive, proCasp3 act inactive and procasp7 counter inactive.
Screening O=S(=O)(NCC(c1ccco1)N1CCCCC1)c1ccccc1C(F)(F)F (stereo not given) returned proKLK7 act inactive, Neddyl block inactive, proCasp3 act inactive and procasp7 counter inactive.
`CC(C)[C@H](NC(=O)OC(C)(C)C)c1cc(C(=O)N[C@@H](C)c2ccccc2)c(N)s1` gave proKLK7 act inactive and Neddyl block inactive.
`COc1ccc(CCNC(=O)Nc2ccc3c(c2)[C@]2(CC(=O)N(CC(C)C)C2c2ccccc2)C(=O)N3C)cc1OC` (stereo not given in full) gave proKLK7 act inactive.
COc1ccc(-c2ncccc2OC(=O)C23CC4CC(CC(C4)C2)C3)cc1OC was read as proKLK7 act 18, proCasp3 act inactive, procasp7 counter inactive, proKLK7 act conf inactive and EDANS interfere 8.2.
Screening NC(=O)N/N=C/c1cc(Br)ccc1OC(=O)c1ccccc1 returned proKLK7 act 17, Neddyl block inactive, proCasp3 act inactive, procasp7 counter inactive, proKLK7 act conf 14 and EDANS interfere 13.
Screening COc1ccc(C2C3=C(CC(C)(C)CC3=O)N(C)C3=C2C(=O)CC(C)(C)C3)cc1 returned proKLK7 act 35.4, Neddyl block inactive, proCasp3 act inactive, procasp7 counter inactive, proKLK7 act conf 16.5 and EDANS interfere 24.9.
COC(=O)c1sccc1S(=O)(=O)NCc1ccc(S(N)(=O)=O)cc1 was read as proKLK7 act inactive, Neddyl block inactive, proCasp3 act inactive and procasp7 counter inactive.
